# PTEN del growth – PTEN-deleted cell growth suppression. HCT116 PTEN-null viability, CellTiter-Glo, 60 h; active compounds read low. viability, % at 10 µM. hit rate 1.2% among 140,000;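 active = viability at or below a set limit, 4 SD under the median of all tested compounds, cut at about 3.7% in these data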;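 also: PTEN knockout HCT116 line with beta catenin targeted HCT116 as companion control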
# HCT116 bCat-KO – beta-catenin-lacking colon tumor cell growth suppression; HCT116 beta-catenin knockout viability, CellTiter-Glo, 60 h; active compounds read low; viability, % at 10 µM; hit rate 1.5% among 140,000;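 active = viability at or under a set limit, the compound median less 4 SD, cut at about 6% in these data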;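 also: 0% = Hyamine 1622 control at 20 µM and 100% = untreated cell control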
# H69AR growth 86K – blocks growth of human H69AR lung tumor cells | viability, % at 10 µM | AID 598 | H69AR lung tumor viability, ATP luminescence, 72 h; active compounds read low | hit rate 6% among 85,000;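 active = viability at or below 40%; inactive = viability above 40%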;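 also: multidrug resistant small cell line overexpressing MRP-1 efflux transporter; 100% = mean luminescence of untreated control wells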
# HUVEC inhibit – inhibitors of human endothelial cell proliferation; AID 648; HUVEC proliferation, CellTiter-Glo luminescence, 72 h; active compounds read low; viability, % at 10 µM (by protocol); hit rate 1.1% among 86,000;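 active = viability at or below 30%; inactive = viability above 30%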;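 also: 100% = median luminescence of DMSO-only cell control wells on each plate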
# Lung fibro prol – blocks proliferation of human lung fibroblasts. LL 47 human lung fibroblast viability, ATP luminescence; active compounds read low. viability, % at 10 µM. hit rate 1.1% among 85,000. AID 719;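 active = viability at or below 50% in the single dose screen; inactive = viability above 50%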;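 also: compound exposure lasted 72 h before the ATP readout; 100% = median luminescence of untreated cell-only wells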
#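 Test system: LL 47 human lung fibroblasts / Incubation: 72 h compound exposure at 37 °C after overnight plating / Technique: luminescent ATP detection, CellTiter-Glo / Compound dosing: 0.1% DMSO in all compound wells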
# * hit, by the source's call; / = no result given. The entries come from a sample that favours hits as a whole.
SMILES,PTEN del growth,HCT116 bCat-KO,H69AR growth 86K,HUVEC inhibit,Lung fibro prol
O=C(NCc1nc2ccccc2[nH]1)c1ccc(Cl)c(S(=O)(=O)N2CCCC2)c1,93,87,76,89,99
CCc1ccc(-n2c(=O)c3c(C)c(C(=O)N(C)C)sc3n(CC(=O)NCc3ccco3)c2=O)cc1,88,88,/,/,/
CCCn1c(NC(=O)c2cccc(C)c2C)nc2ccccc21,10,16,25*,53,56
CCCn1c(SCC(=O)Nc2nc(-c3ccc(OC)cc3)cs2)nc2c1c(=O)n(C)c(=O)n2C,97,100,/,/,/
COC(=O)C1=C(C)NC2=C(C(=O)CCC2)C1c1ccsc1 (configuration not stated),87,105,79,100,107
Cc1ccc(/C(=N\O)c2oc3c(C)c4oc(=O)cc(C)c4cc3c2C)cc1,2.6*,2.0*,89,51,93
CCCCCCc1nc2ccccc2c(=O)n1NC(=O)c1c(O)c2cccc3c2n(c1=O)CC3,/,/,36*,111,99
CCCn1c(NC(=O)c2ccc(Cl)c(S(=O)(=O)N3CCCC3)c2)nc2ccccc21,9,8,10.0*,41,56
CC(C)n1c(SCC(=O)Nc2nc3ccccc3s2)nc2c1c(=O)n(C)c(=O)n2C,62,73,29*,69,96
COc1cccc(C(=O)N2CCC(N3CC(C)OC(C)C3)CC2)c1 (configuration not stated),97,82,/,/,/
Cc1cc(NC(=O)CSc2nc3c(c(=O)n(C)c(=O)n3C)n2C(C)C)no1,103,98,90,100,97
COC1(OC)N=C(N)C2(C#N)C(c3ccc(F)cc3)C12C#N (configuration not stated),92,107,88,86,95
COc1ccc(-c2nn(-c3ccccc3)cc2/C=N/N2C(=O)CSC2=S)cc1,91,100,60,4.0*,59
COc1ccc(/C=N/OCC(=O)Nn2c(C)nc3ccccc3c2=O)cc1,97,97,/,/,/
COC(=O)C1=C(C)NC2=C(C(=O)CC(c3cccs3)C2)C1c1ccsc1 (configuration not stated),38,51,24*,71,69
CC1=C(C(=O)OC2CCCC2)C(c2ccc(C)o2)C2=C(CC(c3cccs3)CC2=O)N1 (configuration not stated),73,73,35*,93,85
Cn1cccc1Cc1nnc(SCC(=O)Nc2nc3ccccc3s2)n1CCc1ccccc1,75,90,5.4*,43,76
CCOc1ccc2nc(NC(=O)CSc3nnnn3C3CCCCC3)sc2c1,81,88,1.7*,79,91
CCn1c(SCC(=O)N2c3ccccc3CCc3ccccc32)nc2c1c(=O)n(C)c(=O)n2C,/,/,14*,94,99
CCOc1ccc2nc(NC(=O)Cn3cnc4c3c(=O)n(C)c(=O)n4C)sc2c1,102,88,91,97,104
CCn1c(SCC(=O)Nc2nc3c(s2)CCCC3)nc2c1c(=O)n(C)c(=O)n2C,/,/,17*,92,86
Cc1ccc(N2C(=O)[C@@H]3C(C(=O)CCN4C(=O)c5ccccc5C4=O)=NN[C@@H]3C2=O)cc1,96,97,/,/,/
COc1ccc(-c2nnc(SCC(=O)Nc3ccc4c(c3)OCCO4)n2N)cc1OC,96,97,/,/,/
CCOC(=O)C1=C(C)NC2=C(C(=O)CC(c3cccs3)C2)C1c1cccs1 (configuration not stated),18,18,15*,41,57
COc1ccc(N2C(=O)CC(Sc3nc(C)c4c(n3)CCCC4)C2=O)cc1 (configuration not stated),100,106,25*,60,81
CCSC1(SCC)N=C(N)C2(C#N)C(c3ccc(F)cc3)C12C#N (configuration not stated),92,81,0.8*,9.6*,3.8*
COC1(OC)C(/C=C/c2ccc(C)cc2)C(C#N)(C#N)C1(OC)OC (configuration not stated),6,8,12*,87,55
CCn1c(NC(C)=O)nc2ccccc21,95,99,94,83,103
CCn1c(SCC(=O)Nc2nc3ccc(OC)cc3s2)nc2c1c(=O)n(C)c(=O)n2C,66,69,17*,73,94
CCOc1ccc2nc(NC(=O)CSc3nc4c(c(=O)n(C)c(=O)n4C)n3C(C)C)sc2c1,56,60,30*,8.9*,100
